Test results taken from PubChem BioAssay.
Activity calls are given as the source filed them.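 How the source made its calls, unless noted: active means inhibition above 20% together with a positive visual image hit; inconclusive means visual image hit but inhibition not above 20%; inactive means no visual image hit.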

Experiments:
[1] = inhibitors of TNFa-induced NFkB p65 translocation, primary screen, imaging, HUVEC, MLSMR starter and 10KST1 sets (AID 438); details: HUVEC TNFa-induced p65 nuclear translocation; cell count: measured here: nuclei count (cytotoxicity indicator), at 2.08 µM; inhibition: at 2 µM, stronger effect = higher value, 0% TNFa-plus-vehicle, 100% no-TNFa wells;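 further: compound added about 3h40 before a 20 min TNFalpha stimulation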;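 on inhibition: signal is the nuclear over cytoplasmic p65 intensity ratio per well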
[2] = endothelial E-selectin expression blockers – imaging, HUVEC, immunofluorescence, MLSMR starter and 10KST1 sets, primary screen (AID 487;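 active means visually confirmed hit in the image check and inhibition above 20%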;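 on inhibition: signal is fraction of cell area covered by stained E-selectin grains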;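 on nuclei count: 100% = median nuclei count of all wells on the same plate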); details: HUVEC TNFalpha-induced E-selectin immunofluorescence imaging, at 2 µM; inhibition: stronger effect = higher value; nuclei count: measured here: cell number, toxicity
[3] = Primary imaging screen for DUSP6 inhibitors that restore phospho-Erk in transfected HeLa cells, chemical complementation (AID 609;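 active means compounds giving at least 50% inhibition in the cell-based MKP-3 phosphatase rescue imaging test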;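 on inhibition: phospho-Erk level distribution per well compared with pooled transfected vehicle control wells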); details: HeLa MKP-3 transfected, phospho-Erk imaging KS statistic, at 10 µM, cells stimulated with TPA for 15 min
[4] = biological target: Dual specificity protein phosphatase 6 (Homo sapiens) (UniProt Q16828); assay: as above; details: HeLa MKP-3 transfected, phospho-Erk imaging KS statistic; at 10 µM; stronger effect = higher value; cells stimulated with TPA for 15 min
Chain of Dual specificity protein phosphatase 6 (Homo sapiens) (Q16828 whole entry, looked up): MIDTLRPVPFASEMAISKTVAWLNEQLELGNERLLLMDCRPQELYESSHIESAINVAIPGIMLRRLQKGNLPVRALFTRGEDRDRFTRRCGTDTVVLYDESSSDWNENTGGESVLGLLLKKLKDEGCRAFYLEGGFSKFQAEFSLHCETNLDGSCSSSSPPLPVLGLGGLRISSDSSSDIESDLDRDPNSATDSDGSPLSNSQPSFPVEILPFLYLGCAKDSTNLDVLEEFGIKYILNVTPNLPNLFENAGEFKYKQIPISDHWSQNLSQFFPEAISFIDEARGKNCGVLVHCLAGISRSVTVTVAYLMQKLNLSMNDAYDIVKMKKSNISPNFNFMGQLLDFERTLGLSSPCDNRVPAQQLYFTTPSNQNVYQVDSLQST

[5] = biological target: Voltage-gated potassium channel subunit beta-2 (Rattus norvegicus) (UniProt P62483); assay: inhibitors of rat Kvbeta2 reductase activity – biochemical, NADPH fluorescence, primary screen (AID 622;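 active means fluorescence slope higher than the sample average by over 3 SD, cut at about -0.22 in these data, passing the limit was not always enough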;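 further: slope of raw intensity against log time taken from 70 to 1610 s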); details: recombinant KvBeta, 4-cyanobenzaldehyde reduction, at 10 µM, stronger effect = higher value
Chain of Voltage-gated potassium channel subunit beta-2 (Rattus norvegicus) (P62483 whole entry, looked up): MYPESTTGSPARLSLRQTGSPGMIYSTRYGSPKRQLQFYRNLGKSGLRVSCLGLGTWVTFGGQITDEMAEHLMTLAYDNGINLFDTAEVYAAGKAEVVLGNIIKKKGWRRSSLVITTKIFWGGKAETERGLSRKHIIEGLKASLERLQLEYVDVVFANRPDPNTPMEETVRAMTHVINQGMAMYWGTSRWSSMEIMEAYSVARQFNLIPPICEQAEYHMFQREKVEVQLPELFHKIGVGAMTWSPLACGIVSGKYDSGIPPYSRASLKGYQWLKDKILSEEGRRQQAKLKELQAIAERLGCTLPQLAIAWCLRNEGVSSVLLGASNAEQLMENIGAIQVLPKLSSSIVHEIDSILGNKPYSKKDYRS

[6] = biological target: Voltage-gated potassium channel subunit beta-2 (Rattus norvegicus) (UniProt P62483); assay: enhancers of rat Kvbeta2 NADPH turnover – biochemical, NADPH fluorescence, primary screen (AID 623;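 active means NADPH fluorescence slope more negative than the mean of all samples by about 3 SD, 99.7% confidence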;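 further: fluorescence intensity change per second fitted from 20 to 320 s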); details: Recombinant KvBeta, NADPH fluorescence decrease slope, 10 min; at 10 µM; stronger effect = lower value
[7] = biological target: Muscarinic acetylcholine receptor M4 (Homo sapiens) (UniProt P08173); assay: M4-linked GIRK flux change, two-sided – cell-based, HEK293 M4/GIRK, thallium flux, BTC-AM, M4 allosteric agonist project, primary screen (AID 625;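 active means fluorescence slope after compound addition differing from the mean of all tested samples at 99.7% confidence, mostly higher but some lower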;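 further: thallium influx through GIRK channels coupled to M4 in HEK293 cells with BTC-AM dye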); details: at 10 µM, actives lie on both sides
Chain of Muscarinic acetylcholine receptor M4 (Homo sapiens) (P08173 whole entry, looked up): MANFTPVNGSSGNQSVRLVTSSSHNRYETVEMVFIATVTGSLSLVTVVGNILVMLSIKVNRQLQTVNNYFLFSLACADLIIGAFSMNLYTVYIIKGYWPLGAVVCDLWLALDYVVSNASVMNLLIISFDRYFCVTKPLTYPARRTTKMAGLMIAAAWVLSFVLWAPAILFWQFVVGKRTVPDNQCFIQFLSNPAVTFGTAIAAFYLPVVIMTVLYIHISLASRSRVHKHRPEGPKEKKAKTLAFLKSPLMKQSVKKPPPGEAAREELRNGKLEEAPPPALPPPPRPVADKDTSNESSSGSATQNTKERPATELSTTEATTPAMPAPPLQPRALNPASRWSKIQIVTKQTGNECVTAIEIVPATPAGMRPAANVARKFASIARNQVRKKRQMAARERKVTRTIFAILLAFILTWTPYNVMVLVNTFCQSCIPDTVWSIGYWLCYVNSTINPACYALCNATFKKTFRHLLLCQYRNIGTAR
Procedure, shortened: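 Assay system: HEK293 cells with M4 receptor and GIRK channels / Controls: carbachol and DMSO controls / Schedule: 1 h dye loading, 2 min kinetic read / Technique: kinetic fluorescence with BTC-AM dye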

[8] = inhibitors of larval lipid processing in zebrafish, primary screen, whole organism, PED6 fluorescence, gall bladder and intestine (AID 686;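 active means a full or partial loss of lipid-probe fluorescence in the fish gall bladder, intestine or both, judged by eye; inactive means no fluorescence loss, or compound toxic to the fish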;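 further: larvae 5 to 7 days old with five fish per well; signal comes from phospholipase A2 cleavage of quenched PED6 carried via bile; overnight exposure to compound and PED6 before scoring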); details: Zebrafish larvae PED6 lipid processing, fluorescence scoring; screened at 20 µM (by protocol)
Procedure, shortened: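 Doses: 20 µM single dose. Test system: live zebrafish larvae aged 5-7 days, whole organism. Quantity: five larvae per well. Measured by: By-eye fluorescence microscopy. Reagent: ingested quenched lipid PED6 at 100 nM. Read-out: visual per-well fluorescence inhibition score. Times: overnight exposure of larvae to compound plus PED6.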

[9] = loss of swimming-algae plug formation – whole organism, Chlamydomonas reinhardtii, WT vs cilia-less mutant, absorbance, 96-well, primary screen (AID 463189;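 active means inhibition at or above 50% relative to wild type and mutant plate controls; inactive means inhibition below 50%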;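 further: 0% = wild type cc124 cells in DMSO and 100% = ciliumless bld1 mutant cells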); details: Chlamydomonas reinhardtii gravitaxis, OD600 absorbance, 2 days; at 10 µM; stronger effect = higher value
[10] = measured here: cell density z-score
[11] = measured here: nuclear c-Myc green intensity z-score
[12] = measured here: nuclear pErk red intensity z-score, stronger effect = higher value

Row | Structure (SMILES) | cell count [1] | inhibition [1] | inhibition [2] | nuclei count [2] | z-score [3, 10] | z-score [3, 11] | z-score [3, 12] | inhibition [4] | fluorescence slope [5] | NADPH fluorescence slope [6] | fluorescence slope [7] | outcome [8] | inhibition [9]
1 | COc1cccc(C2CC(c3ccccc3Cl)n3nc(N)nc3N2)c1 (stereo unspecified) | 399 | -1.4% (inactive) | -136% (inactive) | 131% | 0.0849 | 1.44 | -0.355 | 24.4% (inactive) | -0.464 (inactive) | -7.1e-05 (inactive) | 0.00588 (inactive) | inactive | 29.4% (inactive)
2 | CCN(CC)c1nc(C)c2c(c1C#N)CC(C)(C)OC2 | 491 | -5.9% (inactive) | -142% (inactive) | 118% | -2.08 | 0.916 | -0.636 | 13.4% (inactive) | -0.462 (inactive) | -1.1e-05 (inactive) | 0.00447 (inactive) | inactive | -9.09% (inactive)
3 | C/C(=N/n1cnnc1)c1cccnc1 | 541 | 1.3% (inactive) | -130% (inactive) | 140% | 0.514 | -0.833 | -1.29 | 3.42% (inactive) | -0.448 (inactive) | -0.000104 (inactive) | 0.00412 (inactive) | inactive | -7.67% (inactive)
4 | CC(C)c1nc(N2CCOCC2)c(C#N)c2c1COC(C)(C)C2 | 535 | -5.2% (inactive) | -79.8% (inactive) | 110% | 0.188 | -0.524 | -1.28 | -9.53% (inactive) | -0.424 (inactive) | 4.6e-06 (inactive) | 0.00516 (inactive) | inactive | -30% (inactive)
5 | COc1cccc(NC(=O)c2cc(C(=O)Nc3cccc(OC)c3)n(C)n2)c1 | 589 | 5.1% (inactive) | -73.5% (inactive) | 108% | -0.897 | 0.197 | 0.57 | 1.12% (inactive) | -0.504 (inactive) | -3.5e-05 (inactive) | 0.00667 (inactive) | inactive | -5.34% (inactive)
6 | Cn1c(=O)c2c(nc(Br)n2CCSc2nc3ccccc3o2)n(C)c1=O | 608 | -8.8% (inactive) | 32.7% (inactive) | 175% | -0.0761 | 0.135 | -1.22 | 17.4% (inactive) | -0.346 (inactive) | -7e-06 (inactive) | 0.00576 (inactive) | inactive | 45.2% (inactive)
7 | O=C(C1CCCCC1)N1CCCn2c1nc1ccccc12 | 466 | -4.2% (inactive) | 40.4% (inactive) | 93.7% | 0.0435 | 0.0435 | -0.166 | -0.233% (inactive) | -0.481 (inactive) | -3.7e-05 (inactive) | 0.00633 (inactive) | inactive | -20.3% (inactive)
8 | Cc1ccc(S(=O)(=O)N(CC(O)CN(C)C)c2ccccc2)cc1 (stereo unspecified) | 534 | -13.1% (inactive) | -98.3% (inactive) | 180% | 0.563 | -0.408 | -0.341 | -6.59% (inactive) | -0.412 (inactive) | -7e-05 (inactive) | 0.00541 (inactive) | inactive | 2.93% (inactive)
9 | Cn1c(NCc2ccccc2)nc2c1c(=O)n(Cc1ccccc1)c(=O)n2C | 694 | -5.5% (inactive) | -54.8% (inactive) | 172% | 0.899 | -0.674 | 1.21 | 5.95% (inactive) | -0.461 (inactive) | -8.2e-05 (inactive) | 0.00535 (inactive) | inactive | 6.49% (inactive)
10 | Cc1cc(=O)oc(C)c1C(=O)NCCC1=CCCCC1 | 603 | -7.1% (inactive) | -25.9% (inactive) | 114% | -1.14 | 1.4 | 1.29 | 1.63% (inactive) | -0.415 (inactive) | -3.7e-05 (inactive) | 0.00474 (inactive) | inactive | -3.01% (inactive)
11 | COc1cccc(C2/C(=C(\O)c3ccc4c(c3)OCCO4)C(=O)C(=O)N2CCCN(C)C)c1OC (stereo unspecified) | 396 | 1.1% (inactive) | -21.2% (inactive) | 174% | 0.231 | -0.342 | 2 | -6.86% (inactive) | -0.452 (inactive) | -9.9e-05 (inactive) | 0.00452 (inactive) | inactive | 18.1% (inactive)
12 | O=c1c2c3c(sc2nc2n1CCCS2)CCCC3 | 612 | -6.1% (inactive) | -125% (inactive) | 162% | -0.979 | -0.423 | 0.7 | -7.67% (inactive) | -0.477 (inactive) | -9.8e-05 (inactive) | 0.00442 (inactive) | inactive | 73.3% (active)
13 | NC(=O)/C(=N\O)c1ccccc1 | 575 | 5.9% (inactive) | -43.3% (inactive) | 113% | -0.256 | -0.324 | 0.104 | -4.7% (inactive) | -0.461 (inactive) | -5.1e-05 (inactive) | 0.00531 (inactive) | inactive | -12.8% (inactive)
14 | CCCCSc1nc(O)c(C2OC(=O)c3c2ccc(OC)c3OC)c(=O)n1C (stereo unspecified) | 559 | 1.9% (inactive) | 57.7% (active) | 95.8% | -2.21 | -0.0853 | 0.751 | 9.91% (inactive) | -0.372 (inactive) | -2.3e-05 (inactive) | 0.00535 (inactive) | inactive | 32.4% (inactive)
15 | Cc1ccc(-n2ncc3c(N4CCCC4)ncnc32)c(C)c1 | 615 | -13.7% (inactive) | 4.8% (inactive) | 158% | 0.427 | -1.76 | -0.345 | -2.59% (inactive) | -0.327 (inactive) | -4.9e-06 (inactive) | 0.00689 (inactive) | inactive | 147% (active)
16 | CN1CCc2c(n(CC(O)CN3C(=O)c4ccccc4S3(=O)=O)c3ccccc23)C1=O (stereo unspecified) | 678 | -11.7% (inactive) | -109% (inactive) | 158% | 1.84 | -0.542 | -1.28 | 6.04% (inactive) | -0.488 (inactive) | -3.3e-05 (inactive) | 0.00494 (inactive) | inactive | 6.44% (inactive)
17 | COc1ccccc1C1/C(=C(\O)c2ccc3c(c2)OCCO3)C(=O)C(=O)N1CCCN(C)C (stereo unspecified) | 402 | 2.9% (inactive) | -18% (inactive) | 134% | 1.75 | -0.784 | 1.05 | -4.78% (inactive) | -0.456 (inactive) | -7.9e-05 (inactive) | 0.00501 (inactive) | inactive | 12.8% (inactive)
18 | CSc1nc2sc3c(c2c2nnnn12)CCC3 | 594 | -5.2% (inactive) | -73% (inactive) | 143% | -0.0727 | 0.543 | 0.37 | 1.63% (inactive) | -0.441 (inactive) | -0.000113 (inactive) | 0.00506 (inactive) | inactive | 17.9% (inactive)
19 | O=C(COc1ccc(F)cc1)OCCN1CCOCC1 | 565 | -8.9% (inactive) | -82.4% (inactive) | 135% | -1.31 | 0.0144 | 2.07 | -10.6% (inactive) | -0.449 (inactive) | -0.000116 (inactive) | 0.00404 (inactive) | inactive | -2.61% (inactive)
20 | CC1(C)Cc2c(c(-c3ccco3)[nH]c(=O)c2C#N)CS1 | 706 | -0.5% (inactive) | -101% (inactive) | 143% | 0.203 | 0.427 | 1.52 | -11.5% (inactive) | -0.388 (inactive) | -9.3e-05 (inactive) | 0.00494 (inactive) | inactive | 3.67% (inactive)
21 | Cc1cccc(-c2nnc3n2N=C(c2ccccc2)CS3)c1 | 713 | 6.8% (inactive) | -55.5% (inactive) | 169% | 0.462 | -0.93 | 1.32 | 16.8% (inactive) | -0.415 (inactive) | -6.7e-05 (inactive) | 0.00492 (inactive) | inactive | 44.7% (inactive)
22 | CC(=O)Nc1ccc(NCC(O)COc2ccccc2)cc1 (stereo unspecified) | 374 | 6.4% (inactive) | 6.8% (inactive) | 81.4% | -1.13 | -0.751 | 0.509 | -2.59% (inactive) | -0.495 (inactive) | -6.3e-05 (inactive) | 0.00402 (inactive) | inactive | 22.2% (inactive)
23 | CCCCCOc1ccc(C(=O)NCC(=O)NCC(=O)OCC)cc1 | 715 | 9.7% (inactive) | -113% (inactive) | 150% | -0.426 | -0.0633 | -0.949 | 1.63% (inactive) | -0.417 (inactive) | -6e-05 (inactive) | 0.00389 (inactive) | inactive | -5.95% (inactive)
24 | CC(C)(C)c1cc(-c2ccco2)c(C#N)c(SCC#N)n1 | 685 | 6.9% (inactive) | -48.1% (inactive) | 116% | 0.036 | 0.336 | 0.596 | -9.53% (inactive) | -0.442 (inactive) | -7.2e-05 (inactive) | 0.0081 (inactive) | inactive | -12.6% (inactive)
25 | c1ccc2c(c1)[nH]c1c(N3CCN(C4CCCCC4)CC3)ncnc12 | 601 | -21% (inactive) | -59.2% (inactive) | 172% | 0.663 | -1.44 | -1.01 | 27.4% (inactive) | -0.169 (inactive) | -1.6e-05 (inactive) | 0.00557 (inactive) | inactive | 18.4% (inactive)
26 | CCCCc1nc(N2CCOCC2)c(C#N)c2c1COC(C)(C)C2 | 530 | -4.2% (inactive) | -202% (inactive) | 149% | 1.13 | -0.937 | -0.238 | 15.4% (inactive) | -0.458 (inactive) | -6.7e-05 (inactive) | 0.00404 (inactive) | inactive | 1.03% (inactive)
27 | CCC(=O)Nc1ccc(-c2nnc(SCC(=O)NCC3CCCO3)n2C)cc1 (stereo unspecified) | 656 | -4.5% (inactive) | 10.4% (inactive) | 160% | -0.113 | 1.6 | 0.412 | -2.09% (inactive) | -0.5 (inactive) | -5.7e-05 (inactive) | 0.0052 (inactive) | inactive | -4.35% (inactive)
